# Assay outcomes: PubChem BioAssay, Sanford-Burnham Center for Chemical Genomics
# Rows were chosen to be rich in hits. Some 1.1% of all compounds tested hit in one or more screens of this group.
# Diaph inh CS = diaphorase inhibition or chemical oxidation counter-screen | diaphorase resazurin-to-resorufin fluorescence, NADH, 16 min; bacterial (C. kluyveri) enzyme, not human | inhibition, % at 20 µM | 190,000 compounds, 0.69% hits | AID 1217;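 active = primary screen inhibition at 20 µM above a set limit, cut at about 50% in these data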
#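 System: Diaphorase enzyme from Clostridium kluyveri | Amount: Enzyme working solution with 0.14 U/mL diaphorase | Benchmarks: No-NADH positive control and DMSO neutral control | Signal: Fluorescence of resorufin formed from resazurin, Ex 544/Em 590 nm | Schedule: 16-min room-temperature incubation before reading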
# PMI act = activators of human phosphomannose isomerase. AID 1214. activation factor at 20 µM. purified human PMI, coupled resazurin fluorescence, 20 min; stronger effect = higher value; 1 = vehicle control, 0 substrate-free wells. 190,000 compounds, 0.005% hits. P34949;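 active = activation factor of 2 or more at 20 µM, relative to plate controls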
# Target sequence (P34949 whole entry, looked up): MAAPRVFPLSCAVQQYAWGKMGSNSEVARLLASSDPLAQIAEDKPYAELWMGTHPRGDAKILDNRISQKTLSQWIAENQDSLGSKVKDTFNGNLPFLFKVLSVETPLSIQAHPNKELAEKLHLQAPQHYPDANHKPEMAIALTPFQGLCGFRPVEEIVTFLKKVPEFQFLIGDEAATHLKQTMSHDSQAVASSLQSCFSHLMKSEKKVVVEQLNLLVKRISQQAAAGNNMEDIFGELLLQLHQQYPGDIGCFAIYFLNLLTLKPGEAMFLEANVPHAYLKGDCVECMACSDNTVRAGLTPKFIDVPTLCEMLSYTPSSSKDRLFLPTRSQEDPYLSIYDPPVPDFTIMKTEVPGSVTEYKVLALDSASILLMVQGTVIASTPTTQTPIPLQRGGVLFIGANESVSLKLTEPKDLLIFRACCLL
# G6PDH CS = inhibits Leuconostoc G6PDH, flagging false hits in G6PDH-based assays | Purified L. mesenteroides G6PDH, diaphorase/resazurin coupled fluorescence, 45 min | inhibition, % at 5 µM | 200,000 compounds, 0.12% hits; in the data active = inhibition above about 50%
# Diaphorase act = counter-screen for diaphorase-based assays: diaphorase activators and chemical reducers | Diaphorase/resazurin coupled assay, resorufin fluorescence, 16 min; stronger effect = higher value; 1 = vehicle wells, 0 = NADH-free wells | activation factor at 20 µM | 190,000 compounds, 0.005% hits;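 active = diaphorase activity raised at least twofold by the compound at 20 µM; inactive = activation factor below 2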
#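 Material: purified diaphorase enzyme from Clostridium kluyveri; Also added: 0.114 mM NADH and 0.1 mM resazurin, final amounts; Doses: single compound dose of 20 µM, 1% DMSO final; Times: 16 min enzyme reaction, ambient temperature; Detection: resorufin fluorescence, excitation 544 nm, emission 590 nm; Measure: increased resorufin signal from activators or reducing compounds.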
# PMI act hi M6P = increases human PMI activity with near-saturating mannose 6-phosphate. P34949. coupled PMI enzyme assay, resazurin fluorescence, 20 min; stronger effect = higher value; 1 = untreated enzyme, 0 = substrate-free blank. activation factor at 20 µM. 190,000 compounds, 0.34% hits;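 active = activation factor of 2 or more at 20 µM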
#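 Test system: human phosphomannose isomerase with PGI, G6PDH, diaphorase coupling enzymes; amount: 15 ng/mL PMI; incubation: enzyme reaction with compound 20 min at room temperature; technique: resorufin fluorescence (Ex 544/Em 590 nm) from resazurin via diaphorase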
# Hits are given with their value; i = inactive; nt = no result shown.
SMILES,Diaph inh CS,PMI act,G6PDH CS,Diaphorase act,PMI act hi M6P
O=C(NCc1ccccc1)c1ccc2c(=O)n(CC3CCCO3)c(=S)[nH]c2c1 (stereo unspecified),i,i,i,i,i
CCOC(=O)c1sc2nc3c(cc2c1N)COC(C)(CC)C3 (stereo unspecified),i,i,i,i,i
Cc1ccc(C(=O)C(OC(=O)c2c(C)cc(=O)oc2C)c2ccccc2)cc1 (stereo unspecified),i,i,i,i,i
CC(=O)n1cc([C@@H]2C=C(C(=O)N3CCN(Cc4ccccc4)CC3)O[C@H](OCc3ccc(CO)cc3)C2)c2ccccc21,58.6,i,i,i,i
O=[N+]([O-])c1cc2c(cc1C=Nc1ccccc1)OCO2,53.0,i,i,i,i
O=C(O)c1ccccc1NN=C1CCCCC1,i,i,i,i,2.5
CC1=NN(c2ccccc2)C(=O)C1,i,i,i,i,i
c1coc(-c2nc3ccccc3nc2-c2ccco2)c1,80,i,i,i,i
C=CCOc1c(CNc2ccc3[nH]c(=O)[nH]c3c2)cccc1OC,nt,nt,i,nt,nt
COc1ccc(OCC(=O)NNC(=O)C(=O)N2CCCC2)cc1,i,i,i,i,i
CCN1C(=O)[C@H]2[C@H]3[C@H](O)[C@H](O)C/C(=N\OC[C@@H](C)[C@H](OCc4ccccc4)C(C)C)[C@@H]3CC[C@H]2C1=O,i,i,i,i,i
C[C@H]1C=C(C(=O)N2CCOCC2)O[C@@H](OCc2ccc(CO)cc2)C1,i,i,i,i,i
Cc1cc(C)c2nc(NNC(=O)c3ccc(S(=O)(=O)N4CCc5ccccc5C4)cc3)sc2c1,i,i,i,i,i
CCc1ccc(-c2cn3nc(C)c(C)nc3n2)cc1,i,i,i,i,2.2
N#C/C(=C/c1ccc(-c2cc(C(=O)O)cc(C(=O)O)c2)o1)c1nc2ccccc2s1,61.3,i,i,i,i
COc1ccc(-n2c(N)c(C(=O)NCc3ccco3)c3nc4ccccc4nc32)cc1,53.6,i,i,i,i
C[C@@H]1O[C@@H](OC[C@H]2O[C@@H](Oc3c(-c4ccc(O)c(O)c4)oc4cc(O)cc(O)c4c3=O)[C@H](O)[C@@H](O)[C@@H]2O)[C@H](O)[C@H](O)[C@H]1O,71.1,i,i,i,i
COc1cc(CNc2ccc3[nH]c(=O)[nH]c3c2)cc(Cl)c1OCC(=O)NC(C)(C)C,73.2,i,i,i,i
O=C(Cn1nnc(-c2cccs2)n1)Nc1ccccc1C(F)(F)F,i,i,i,i,i
CC(C)CCSc1cc(NCCO)c([N+](=O)[O-])c2nonc12,80,i,i,i,i
CC(/C=N/n1c(-c2cccnc2)n[nH]c1=S)=C\c1ccccc1,i,i,i,i,i
COc1ccc(S(=O)(=O)N(C)C)cc1NC(=O)Cc1c[nH]c2ccccc12,i,i,i,i,i
Cc1ccc(-c2csc3nc[nH]c(=S)c23)cc1C,58.9,i,i,i,i
CC(Sc1nnc(NC2CCCCC2)s1)C(=O)Nc1ccc2c(c1)C(=O)c1ccccc1C2=O (stereo unspecified),56,i,i,i,i
CCCN1C(=O)/C(=C/c2nc3ccccc3c(=O)[nH]2)c2ccccc21,i,i,i,i,i
SMILES,Diaph inh CS,PMI act,G6PDH CS,Diaphorase act,PMI act hi M6P
CCN(CC)S(=O)(=O)c1cccc(-c2n[nH]c(=S)n2/N=C/c2ccc(OC)cc2)c1,78.5,i,i,i,i
Cc1ccc(CNC(=O)c2ccc3c(=O)[nH]c4c(C(=O)NCC5CCCO5)sc(=S)n4c3c2)cc1 (stereo unspecified),79,i,i,i,i
COc1cc(NC(C)=O)c2ncccc2c1[N+](=O)[O-],61.3,i,i,i,i
O=c1cc(-c2ccc(O)c(O)c2)oc2cc(O)c(C3OC(CO)C(O)C(O)C3O)c(O)c12 (stereo unspecified),59.6,i,i,i,i
O=C(NC1CCCC1)c1ccc2nc[nH]c2c1,i,i,i,i,i
O=C1NC(=O)/C(=C\c2ccc(O)cc2O)S1,81.7,i,i,i,i
COc1cc2c(cc1OC)CN(Cc1cc(OC)c(O)c(OC)c1)CC2,i,i,53,i,i
Cc1cc(-c2ccco2)c(C#N)c2nc3ccccc3n12,71.5,i,i,i,i
Cc1ccc(C(=O)c2coc3c2C(=O)C(=O)c2ccccc2-3)cc1,58,i,58,i,i
COc1cccc(CNc2ccc(N3CCC(C)CC3)cc2)c1OC,63,i,i,i,i
COc1ccc(C(=O)CNc2ccc3ccccc3c2)cc1,63,i,i,i,i
CC(C)Cc1nc2sc3c(NCc4ccco4)ncnc3c2c2c1COC(C)(C)C2,i,i,i,i,i
C=CCn1c(SCC(=O)N2CCCCC2)nnc1-c1ccncc1,i,i,i,i,i
O=C1N=C2N(CCN3CCCCC3)c3ccccc3N2/C1=C\c1ccc([N+](=O)[O-])o1,nt,nt,i,nt,nt
O=C(CSc1ncnc2sc3c(c12)CCCCC3)NCc1ccco1,i,i,i,i,i
N#C/C(=C\c1ccco1)c1nc2ccccc2s1,i,i,i,i,i
CCOC(=O)c1csc(N)n1,i,i,i,i,i
CCOc1ccc(OCC)c(NC(=O)Cn2c(C)nc3ccccc3c2=O)c1,i,i,i,i,i
C[C@@H]1C=C(C(=O)N2CCN(C)CC2)O[C@H](OCc2ccc(CO)cc2)C1,68.5,i,i,i,i
CN1CCN(C2=C(Cl)C(=O)C(c3cnc(N4CCCCC4)s3)=C(Cl)C2=O)CC1,64,i,51,i,i
O=C(NCCc1ccccc1)c1cnn2c(C(F)F)cc(C3CC3)nc12,64,i,i,i,i
O=C(Nc1ccc(C(=O)N2CCOCC2)cc1)c1cccs1,i,i,i,i,i
Cc1cccc(C)c1OCCNC(=O)OCc1ccccc1,i,i,i,i,i
CCc1cc[n+](C2=C([O-])c3ccccc3C(=O)/C2=N\S(=O)(=O)c2cccs2)cc1,i,i,50.8,i,i
O=C(CCS(=O)(=O)CCN1CCOCC1)NCNC(=O)CCS(=O)(=O)CCN1CCOCC1,nt,nt,i,nt,nt
COC(=O)c1c(NC(=O)c2cccc([N+](=O)[O-])c2)sc(C(N)=O)c1C,72,i,i,i,i
CCn1cc(C(=O)NCCCN2CCN(C)CC2)c(=O)c2cc(S(=O)(=O)N3CCc4ccccc4C3)ccc21,i,i,i,i,i
COc1cc(C2CC(=O)NC3=C2C(=O)CC(C)(C)C3)cc(OC)c1O (stereo unspecified),i,i,50,i,i
Cc1ccc(NC(=S)Nc2ccc3nc(-c4ccccn4)c(-c4ccccn4)nc3c2)cc1C,75,i,60,i,i
